# From ChEMBL document CHEMBL1143739, “SAR study of bicyclo[4.1.0]heptanes as melanin-concentrating hormone receptor R1 antagonists: taming hERG” (Bioorg Med Chem, 2007)
# Active and inactive are the calls of the source. The rule behind the calls is not given here.
# Experiments:
# [1] = molecular target: Melanin-concentrating hormone receptor 1 (Homo sapiens, UniProt Q99705); test: Displacement of [125I]MCH from MCHR1 expressed in CHO cells; format: cell-based
# Outline: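 Human MCH R1, CHO cell membranes (0.1 mg/mL) on SPA beads (1 mg/mL). Buffer: 25 mM HEPES, 10 mM MgCl2, 5 mM MnCl2, 0.1% BSA, pH 7.4. Incubation 2–4 h at room temperature, scintillation count. Ki by non-linear regression; mean ± range of two determinations, each in quadruplicate.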
# [2] = molecular target: Melanin-concentrating hormone receptor 1 (Mus musculus) (UniProt Q8JZL2); test: Ex vivo displacement of [125I]S36057 binding from mouse brain MCHR1 at 30 mg/kg, po after 6 hrs; format: functional, organism-based; design: dose 30 mg/kg
# Sequence of Melanin-concentrating hormone receptor 1 (Mus musculus) (Q8JZL2 whole entry): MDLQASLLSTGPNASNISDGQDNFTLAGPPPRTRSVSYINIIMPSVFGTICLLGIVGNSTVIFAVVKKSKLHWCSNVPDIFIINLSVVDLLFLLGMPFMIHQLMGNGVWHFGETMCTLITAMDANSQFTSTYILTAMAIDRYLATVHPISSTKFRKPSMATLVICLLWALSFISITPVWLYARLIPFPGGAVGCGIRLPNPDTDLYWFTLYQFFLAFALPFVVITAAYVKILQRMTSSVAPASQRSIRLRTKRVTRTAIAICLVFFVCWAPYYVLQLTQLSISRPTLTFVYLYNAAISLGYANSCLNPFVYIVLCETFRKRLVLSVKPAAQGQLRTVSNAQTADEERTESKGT
# [3] = molecular target: Melanin-concentrating hormone receptor 1 (Mus musculus) (UniProt Q8JZL2); test: Ex vivo displacement of [125I]S36057 binding from mouse brain MCHR1 at 30 mg/kg, po after 24 hrs; format: functional, organism-based; design: dose 30 mg/kg
# [4] = molecular target: T1, hERG (KCNH2) (Homo sapiens, UniProt Q12809); test: (§1) Inhibition of hERG expressed in CHO cells at 5 ug/mL by rubidium efflux assay; format: toxicity, cell-based; details: CHO cells that express hERG
# T1 sequence (Q12809 whole entry): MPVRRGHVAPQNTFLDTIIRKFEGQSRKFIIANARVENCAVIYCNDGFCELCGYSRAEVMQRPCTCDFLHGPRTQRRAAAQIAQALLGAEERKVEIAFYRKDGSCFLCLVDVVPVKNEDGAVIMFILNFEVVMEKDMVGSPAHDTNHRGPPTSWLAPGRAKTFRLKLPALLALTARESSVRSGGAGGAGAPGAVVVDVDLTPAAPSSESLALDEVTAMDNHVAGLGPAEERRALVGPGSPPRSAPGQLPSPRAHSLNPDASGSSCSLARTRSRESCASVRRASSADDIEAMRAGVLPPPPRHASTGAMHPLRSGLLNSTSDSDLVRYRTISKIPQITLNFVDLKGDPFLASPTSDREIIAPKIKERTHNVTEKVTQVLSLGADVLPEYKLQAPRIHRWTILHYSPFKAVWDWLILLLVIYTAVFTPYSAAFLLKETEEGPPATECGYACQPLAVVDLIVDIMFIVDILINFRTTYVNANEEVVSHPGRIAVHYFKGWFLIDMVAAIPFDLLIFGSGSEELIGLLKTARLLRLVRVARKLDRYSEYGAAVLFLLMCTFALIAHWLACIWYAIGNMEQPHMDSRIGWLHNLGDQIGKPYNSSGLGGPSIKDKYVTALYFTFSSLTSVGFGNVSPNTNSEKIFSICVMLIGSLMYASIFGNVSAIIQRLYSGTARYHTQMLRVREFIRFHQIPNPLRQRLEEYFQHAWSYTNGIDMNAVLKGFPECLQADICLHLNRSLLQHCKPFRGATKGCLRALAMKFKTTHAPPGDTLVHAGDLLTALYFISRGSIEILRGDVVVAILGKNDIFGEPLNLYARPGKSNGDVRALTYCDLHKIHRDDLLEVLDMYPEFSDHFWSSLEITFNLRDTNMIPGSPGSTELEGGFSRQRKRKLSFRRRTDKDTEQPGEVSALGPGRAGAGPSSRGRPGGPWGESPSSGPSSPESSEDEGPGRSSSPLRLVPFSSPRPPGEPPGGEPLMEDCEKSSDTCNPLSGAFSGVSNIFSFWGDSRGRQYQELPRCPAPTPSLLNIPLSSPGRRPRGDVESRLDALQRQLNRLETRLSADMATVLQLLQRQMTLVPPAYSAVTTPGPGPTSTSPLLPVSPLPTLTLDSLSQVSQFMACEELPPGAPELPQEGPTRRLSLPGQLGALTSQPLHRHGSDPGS
# Outline: (§2)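 hERG-CHO cells plated 24 h, then loaded 3 h in HEPES-buffered saline with 5.4 mM RbCl. Compound added and equilibrated 30 min at 37 °C. Cells washed three times in Rb-free saline (5.4 mM KCl), then depolarized 5 min with 45.4 mM KCl.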
# [5] = molecular target: T1, hERG (KCNH2); test: Inhibition of hERG expressed in CHO cells at […] by rubidium efflux assay; format: toxicity, cell-based; details: CHO cells that express hERG
# [6] = molecular target: Voltage-gated inwardly rectifying potassium channel KCNH2 (Homo sapiens, UniProt Q12809); test: as §1; format: toxicity, cell-based; details: cho; outline: as §2
# Sequence of Voltage-gated inwardly rectifying potassium channel KCNH2 (Q12809 whole entry): as above
# Sequence of Melanin-concentrating hormone receptor 1 (Q99705 whole entry): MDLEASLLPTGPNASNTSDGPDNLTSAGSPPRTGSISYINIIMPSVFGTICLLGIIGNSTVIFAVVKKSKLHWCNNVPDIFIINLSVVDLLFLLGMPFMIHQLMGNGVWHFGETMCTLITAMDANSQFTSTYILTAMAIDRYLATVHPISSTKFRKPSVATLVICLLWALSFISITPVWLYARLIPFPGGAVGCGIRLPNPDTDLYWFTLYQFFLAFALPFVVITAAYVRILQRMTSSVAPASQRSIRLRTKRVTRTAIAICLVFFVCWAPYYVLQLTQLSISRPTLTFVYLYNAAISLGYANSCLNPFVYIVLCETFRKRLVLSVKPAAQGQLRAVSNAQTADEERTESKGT
SMILES,Ki [1] [nM],Activity [2] [%],Activity [3],inhibition at 5 ug/mL [4] [%],inhibition at […] [5] [%],Activity [6]
NCc1ncc(C2=CCC(N(CCN3CCCC3)C(=O)Nc3ccc(F)c(Cl)c3)CC2)s1 (stereo not given),13,88,75%,10,–,–
CC1CC[C@@H](CO)N1CCN(C(=O)Nc1cc(Cl)nc(Cl)c1)[C@@H]1CC[C@]2(c3cccc(C#N)c3)CC2C1 (stereo not given in full),1.2,82,41%,60,–,–
N#Cc1cccc([C@]23CC[C@@H](N(CCNCCF)C(=O)Nc4cc(Cl)nc(Cl)c4)CC2C3)c1 (stereo not given in full),4.4,89,32%,84,–,–
CC(C)NCCN(C(=O)Nc1cc(Cl)nc(Cl)c1)[C@@H]1CC[C@]2(c3cccc(C#N)c3)CC2C1 (stereo not given in full),1.9,93,70%,–,–,Not Active
CC(C)N(CCF)CCN(C(=O)Nc1cc(Cl)nc(Cl)c1)[C@@H]1CC[C@]2(c3cccc(C#N)c3)CC2C1 (stereo not given in full),10,99,97%,50,–,–
CC(C)N(CCO)CCN(C(=O)Nc1ccc(F)c(Cl)c1)[C@@H]1CC[C@]2(c3cccc(C#N)c3)CC2C1 (stereo not given in full),8.7,73,38%,88,–,–
N#Cc1ccc(C2=CCC(N(CCN3CCCC3)C(=O)Nc3ccc(F)c(Cl)c3)CC2)s1 (stereo not given),4.2,84,97%,74,–,–
CC(C)N(CCO)CCN(C(=O)Nc1cc(Cl)nc(Cl)c1)[C@@H]1CC[C@]2(c3cccc(C#N)c3)CC2C1 (stereo not given in full),1.6,99,inactive,–,–,Not Active

# The next lines start with results.
Ki [1] [nM],Activity [2] [%],Activity [3],SMILES,inhibition at 5 ug/mL [4] [%],inhibition at […] [5] [%],Activity [6]
5,83,inactive,CC(C)N(CCN(C(=O)Nc1ccc(F)c(Cl)c1)[C@@H]1CC[C@]2(c3cccc(C#N)c3)CC2C1)C(C)C (stereo not given in full),78,44,–
4.1,62,inactive,CO/N=C/c1cccc([C@]23CC[C@@H](N(CCN(C(C)C)C(C)C)C(=O)Nc4ccc(F)c(Cl)c4)CC2C3)c1 (stereo not given in full),76,–,–
9.4,73,25%,CC(C)N(CCN(C(=O)Nc1ccc(F)c(Cl)c1)[C@@H]1CC[C@]2(c3cccc(C#N)c3)CC2C1)[C@H](C)CO (stereo not given in full),–,–,Not Active
